Measured values from different studies.
CDK7: Cyclin-dependent kinase 7 (CDK7, Homo sapiens, UniProt P50613)
CDK7 with cyclin H: Cyclin-dependent kinase 7, with cyclin H (CDK7, Homo sapiens, UniProt P50613)

| SMILES | target | read-out | action | technique | tested at | measurement | value |
| --- | --- | --- | --- | --- | --- | --- | --- |
| COc1ncccc1-c1cnn2ccc(N3CCN(C(=O)OC(C)C)CC3)nc12 | CDK7 | binding |  | competition with immobilised ligand | 1 µM | remaining binding | 100% |
| CNC(=O)Oc1ccc2c(c1)[C@]1(C)CCN(C)[C@@H]1N2C | CDK7 with cyclin H | enzyme activity | inhibitor | ADP detection | 10 µM | inhibition | -4.5% |
| Nc1ncc(-c2nc(N3CCOCC3)nc(N3CCOCC3)n2)c(C(F)F)n1 | CDK7 | binding |  | competition with immobilised ligand | 10 µM | remaining binding | 56% |
| Cc1nn(C)cc1-c1nc2c(N3CCN(Cc4ccc(Cl)cc4)CC3)c(Cl)cnc2[nH]1 | CDK7 | binding |  | competition with immobilised ligand | 1 µM | remaining binding | 100% |
| C[C@]12CC[C@H](O)CC1=CC[C@@H]1[C@@H]2CC[C@]2(C)C(=O)CC[C@@H]12 | CDK7 with cyclin H | enzyme activity | inhibitor | ADP detection | 10 µM | inhibition | -2% |
| Cn1cc(-c2cc(F)cc(N3CCn4c(cc5c4CCCC5)C3=O)c2CO)cc(Nc2ccc(N3CCN(C4COC4)CC3)cn2)c1=O | CDK7 with cyclin H | enzyme activity | inhibitor |  | 0.1 µM | inhibition | 4% |
| Cn1cncc1[C@](O)(COc1ccc(C#N)cc1-c1ccc(OC(F)(F)F)cc1)c1ccc(C#N)cc1 | CDK7 | cell-free assay |  | competition with immobilised ligand | 1 µM | remaining binding | 95% |
| CCN1CCN(Cc2ccc(C(=O)Nc3ccc(C)c(Oc4ccc5c(c4)CC(=O)N5)c3)cc2C(F)(F)F)CC1 | CDK7 | binding |  | competition with immobilised ligand | 1 µM | remaining binding | 84% |
| Cn1cc(-c2cccc(N3CCc4c(sc5c4CC(C)(C)C5)C3=O)c2CO)cc(Nc2ccncn2)c1=O | CDK7 with cyclin H | enzyme activity | inhibitor |  | 1 µM | inhibition | -11% |
| COc1cc2occc2c2oc(=O)ccc12 | CDK7 with cyclin H | enzyme activity | inhibitor | ADP detection | 10 µM | inhibition | -29.9% |
